Measurements reported in ChEMBL document CHEMBL1121883, “1-(Naphthylalkyl)-1H-imidazole derivatives, a new class of anticonvulsant agents” (J Med Chem, 1981).

How the values were obtained:
[1] = (§1) Lethal dose was measured in mice after ip administration.; assay type: toxicity, organism-based; settings: mouse, in vivo
Outline: (§2)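 Male Simonsen ICR-derived mice (16-24 g), groups of three, given compound ip in increasing doses within a behavioral screen. Deaths counted on day 5, and LD50 estimated from 5-day survival. Quantal data analysed by the Litchfield-Wilcoxon method.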

[2] = test system: Mus musculus; assay: Dose of compound causing a neurological deficit in 50% of mice after ip administration; assay type: functional
Outline: (§3)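 Traction test in male Hilltop ICR-derived mice (19-30 g, groups of 8-10) just before electroshock, 15 min after ip or 30 min after oral dosing. Mice placed on a 16-gauge, 65-cm copper wire 40 cm above the table; deficit scored as failure to stay on for 10 s. ND50 with 95% limits by Litchfield-Wilcoxon.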

[3] = test system: Mus musculus; assay: Compound was evaluated for anticonvulsant activity by maximal electroshock assay(MES) in mice after ip administration; assay type: functional
Outline: (§4)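 Male Hilltop ICR-derived mice (19-30 g), groups of 8-10, dosed ip with compound or aqueous vehicle. After 15 min pretreatment, a transcorneal 60-Hz, 50 mA shock was given for 0.2 s. Just before the shock, each mouse was tested on a horizontal wire (10 s). Quantal data were analysed by Litchfield-Wilcoxon to give ED50 with 95% confidence limits.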

[4] = test system: Mus musculus; assay: Protective index is defined as ND50 (i.p.) divided by MES ED50(i.p.); assay type: functional
Outline: (§5)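 Ratio of ND50 from the wire traction test to MES ED50, both measured by the same route (ip or oral) in the same animals. Quantal dose-response data for each were evaluated by Litchfield-Wilcoxon.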

[5] = test system: Mus musculus; assay: Dose causing a neurological deficit in 50% of mice after ip administration.; assay type: functional; outline: as §3
[6] = test system: Mus musculus; assay: Anticonvulsant activity in mouse maximal electroshock assay following i.p. administration.; assay type: functional; settings: ip; outline: as §4
[7] = test system: Mus musculus; assay: compound was evaluated for anticonvulsant activity by maximal electroshock assay(MES) in mice after po administration.; assay type: functional
Outline: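 Male Hilltop ICR-derived mice, 19-30 g, groups of 8-10, dosed orally with compound or aqueous vehicle. Transcorneal electroshock (50 mA, 60 Hz, 0.2 s) delivered 30 min after dosing, immediately after a wire-hang neurological test. ED50 with 95% confidence limits estimated from quantal data by Litchfield-Wilcoxon.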

[8] = test system: Mus musculus; assay: Dose causing a neurological deficit in 50% of mice following p.o. administration.; assay type: functional; outline: as §3
[9] = test system: Mus musculus; assay: Protective index defined as ND50 (p.o.) divided by MES ED50(op); assay type: functional; outline: as §5
[10] = test system: Rattus norvegicus; assay: Compound was evaluated for anticonvulsant activity by maximal electroshock assay(MES) in rat after ip administration.; assay type: functional
[11] = test system: Rattus norvegicus; assay: Dose of compound causing a neurological deficit in 50% of rat after ip administration.; assay type: functional
Outline: (§6)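 Rats (Simonsen Sprague-Dawley-derived, 80-110 g, groups of 8-10) placed on a suspended 16-gauge, 65-cm copper wire just before electroshock. Deficit scored as inability to remain for 8 s. Pretreatment was 15 min ip or 30 min oral. Quantal data analysed by Litchfield-Wilcoxon to give ND50 with 95% limits.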

[12] = test system: Rattus norvegicus; assay: Dose of compound causing a neurological deficit in 50% of rat after ip administration; 29-57; assay type: functional; outline: as §6
[13] = test system: Mus musculus; assay: Dose of compound causing a neurological deficit in 50% of mice after po administration; 82-1100; assay type: functional; outline: as §3
[14] = test system: Rattus norvegicus; assay: Compound was evaluated for anticonvulsant activity by maximal electroshock assay(MES) in rat after ip administration; 1.5-6.7; assay type: functional
[15] = test system: Mus musculus; assay: as §1; assay type: functional; outline: as §2
[16] = test system: Rattus norvegicus; assay: Dose of compound causing a neurological deficit in 50% of rat after po administration.; assay type: functional; outline: as §6
[17] = test system: Mus musculus; assay: Compound was evaluated for anticonvulsant activity by maximal electroshock assay(MES) in mice after po administration; 13-23; assay type: functional
Outline: (§7)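 Male Hilltop ICR-derived mice (19-30 g), groups of 8-10, given compound or aqueous vehicle orally. The transcorneal 60-Hz shock (50 mA, 0.2 s) followed a 30 min pretreatment and a wire-hang neurological check (10 s). ED50 and 95% confidence limits were obtained from quantal data by the Litchfield-Wilcoxon method.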

[18] = test system: Mus musculus; assay: Dose of compound causing a neurological deficit in 50% of mice after ip administration; 21-52; assay type: functional; outline: as §3
[19] = test system: Rattus norvegicus; assay: Compound was evaluated for anticonvulsant activity by maximal electroshock assay(MES) in rat after po administration; 4.5-19; assay type: functional
Outline: (§8)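 Male Simonsen Sprague-Dawley-derived rats, 80-110 g, groups of 8-10, dosed with compound or aqueous vehicle; pretreatment 15 min after ip or 30 min after oral dosing. Transcorneal electroshock, 150 mA, 60 Hz, 0.2 s, given after the wire test. ED50 with 95% confidence limits from quantal data by Litchfield-Wilcoxon.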

[20] = test system: Mus musculus; assay: Compound was evaluated for anticonvulsant activity by maximal electroshock assay(MES) in mice after ip administration; 14-33; assay type: functional; outline: as §4
[21] = test system: Mus musculus; assay: Dose of compound causing a neurological deficit in 50% of mice after ip administration; 32-90; assay type: functional; outline: as §3
[22] = test system: Mus musculus; assay: Dose of compound causing a neurological deficit in 50% of mice after ip administration; 57-91; assay type: functional; outline: as §3
[23] = test system: Mus musculus; assay: Compound was evaluated for anticonvulsant activity by maximal electroshock assay(MES) in mice after ip administration; 18-48; assay type: functional; outline: as §4
[24] = test system: Mus musculus; assay: Compound was evaluated for anticonvulsant activity by maximal electroshock assay(MES) in mice after ip administration; 22-80; assay type: functional; outline: as §4
[25] = test system: Mus musculus; assay: Compound was evaluated for anticonvulsant activity by maximal electroshock assay(MES) in mice after po administration; 37-60; assay type: functional; outline: as §7
[26] = test system: Rattus norvegicus; assay: Compound was evaluated for anticonvulsant activity by maximal electroshock assay(MES) in rat after ip administration; 0.6-6.6; assay type: functional
[27] = test system: Rattus norvegicus; assay: Compound was evaluated for anticonvulsant activity by maximal electroshock assay(MES) in rat after po administration; 13-39; assay type: functional; outline: as §8
[28] = test system: Mus musculus; assay: Compound was evaluated for anticonvulsant activity by maximal electroshock assay(MES) in mice after ip administration; 11-18; assay type: functional; outline: as §4
[29] = test system: Mus musculus; assay: Dose of compound causing a neurological deficit in 50% of mice after ip administration; 66-92; assay type: functional; outline: as §3
[30] = test system: Mus musculus; assay: Compound was evaluated for anticonvulsant activity by maximal electroshock assay(MES) in mice after po administration.; assay type: functional; outline: as §7

| Compound | LD50 [1] | PI [4] | ND50 [5] | ED50 [6] | also measured |
| --- | --- | --- | --- | --- | --- |
| O=C(Cn1ccnc1)c1cccc2ccccc12 | > 100 mg/kg |  |  |  |  |
| CS(=O)(=O)C(Cn1ccnc1)c1ccc2ccccc2c1.Cl (centres undefined) |  |  |  |  | ND50 [2]: >40 mg/kg; ED50 [3]: > 40 mg/kg |
| CSC(Cn1ccnc1)c1ccc2ccccc2c1.Cl (centres undefined) |  | 2.1 | 76 mg/kg | 37 mg/kg |  |
| Cl.c1ccc2cc(C3(Cn4ccnc4)SCCS3)ccc2c1 | > 30 mg/kg | 2.4 | 64 mg/kg |  | ED50 [7]: 70 mg/kg; ND50 [8]: 125 mg/kg; PI [9]: 1.8 |
| Cl.c1ccc2cc(Cn3ccnc3)ccc2c1 |  |  | 32 mg/kg | 25 mg/kg | ED50 [10]: 6.2 mg/kg; ND50 [11]: 32 mg/kg |
| Cl.c1ccc2c(C3(Cn4ccnc4)SCCS3)cccc2c1 |  | 2.2 | 57 mg/kg | 26 mg/kg |  |
| Cl.c1ccc2cc(C3(Cn4ccnc4)SCCCS3)ccc2c1 | > 100 mg/kg | 1.4 |  | 65 mg/kg |  |
| Cl.c1ccc(CSC(Cn2ccnc2)(SCc2ccccc2)c2ccc3ccccc3c2)cc1 |  |  | >100 mg/kg | > 100 mg/kg |  |
| Cl.c1ccc(SC(Cn2ccnc2)(Sc2ccccc2)c2ccc3ccccc3c2)cc1 |  |  | >60 mg/kg | > 60 mg/kg |  |
| CC(C)SC(Cn1ccnc1)(SC(C)C)c1ccc2ccccc2c1.Cl |  | >1.2 | >100 mg/kg | 86 mg/kg |  |
| CCCSC(Cn1ccnc1)(SCCC)c1ccc2ccccc2c1.Cl | > 100 mg/kg |  | >100 mg/kg | > 100 mg/kg |  |
| Cl.c1ccc2cc(C3(Cn4ccnc4)OCCO3)ccc2c1 |  |  |  |  | ND50 [12]: 41 mg/kg; ND50 [13]: 173 mg/kg; ED50 [14]: 4.5 mg/kg; LD50 [15]: > 100 mg/kg; ND50 [16]: >300 mg/kg; ED50 [17]: 18 mg/kg; ND50 [18]: 31 mg/kg; ED50 [19]: 10 mg/kg |
| COc1c(C(=O)Cn2ccnc2)ccc2ccccc12.Cl |  | 2.2 |  |  | ED50 [20]: 23 mg/kg; ND50 [21]: 51 mg/kg |
| Cc1ccccc1OC(Cn1ccnc1)c1ccc2ccccc2c1.Cl (centres undefined) |  | 2.1 |  |  | ND50 [22]: 70 mg/kg; ED50 [23]: 33 mg/kg |
| Cl.O=C(Cn1ccnc1)c1ccc2cc(Br)ccc2c1 |  |  |  |  | ED50 [24]: 41 mg/kg |
| CCSC(Cn1ccnc1)(SCC)c1ccc2ccccc2c1.Cl | > 100 mg/kg | 2.2 | 78 mg/kg |  |  |
| CSC(Cn1ccnc1)(SC)c1ccc2ccccc2c1.Cl | > 100 mg/kg | 0.9 | 29 mg/kg |  |  |
| C[S+]([O-])C(Cn1ccnc1)c1ccc2ccccc2c1.Cl (centres undefined) |  |  |  |  | ND50 [2]: >40 mg/kg; ED50 [3]: > 40 mg/kg |
| Cc1cc2cccc(C(=O)Cn3ccnc3)c2cc1C.Cl |  | >3.8 | >300 mg/kg | 80 mg/kg |  |
| Cl.c1ccc2cc(C3(CCn4ccnc4)SCCS3)ccc2c1 |  | 2.2 | 33 mg/kg | 15 mg/kg |  |
| OC(Cn1ccnc1)c1ccc2ccccc2c1 (centres undefined) | > 300 mg/kg |  |  |  |  |
| Cl.O=C(Cn1ccnc1)c1ccc2ccccc2c1 [NAFIMIDONE HYDROCHLORIDE] |  |  |  |  | ED50 [25]: 48 mg/kg; LD50 [15]: > 100 mg/kg; ND50 [16]: >100 mg/kg; ND50 [8]: >200 mg/kg; PI [9]: >4.2; ED50 [26]: 1.7 mg/kg; ED50 [27]: 26 mg/kg; ED50 [28]: 15 mg/kg; ND50 [11]: >100 mg/kg; ND50 [29]: 83 mg/kg |
| CCC1(c2ccccc2)C(=O)NC(=O)NC1=O [PHENOBARBITAL] | > 100 mg/kg | 2 | 30 mg/kg | 15 mg/kg | ED50 [30]: 19 mg/kg; ND50 [8]: 36 mg/kg; PI [9]: 1.9 |
